For orientation: IC50 means the midpoint of a concentration-inhibition curve. Broadly, the Tmax is the time at which the peak concentration occurs.

The values that follow come from ChEMBL document CHEMBL4814076, “Discovery of a Potent and Selective Covalent Inhibitor of Bruton's Tyrosine Kinase with Oral Anti-Inflammatory Activity” (ACS Med Chem Lett, 2021).

Data set [1] deals with Tyrosine-protein kinase BTK (Mus musculus, UniProt P35991). As to the kind of experiment: Inhibition of BTK in C57Bl/6 mouse splenocyte assessed as reduction in anti-IgM-induced CD69 expression incubated for 1 hr followed anti-IgM stimulation and measured after overnight by flow cytometry analysis. The class given is tissue-based. The method, boiled down:
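Mouse splenocytes stimulated with anti-IgM. CD69 expression measured as the read-out.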

The target of data set [2] is T1, Cytoplasmic tyrosine-protein kinase BMX (Homo sapiens, UniProt P51813).
T1 sequence (P51813 whole entry): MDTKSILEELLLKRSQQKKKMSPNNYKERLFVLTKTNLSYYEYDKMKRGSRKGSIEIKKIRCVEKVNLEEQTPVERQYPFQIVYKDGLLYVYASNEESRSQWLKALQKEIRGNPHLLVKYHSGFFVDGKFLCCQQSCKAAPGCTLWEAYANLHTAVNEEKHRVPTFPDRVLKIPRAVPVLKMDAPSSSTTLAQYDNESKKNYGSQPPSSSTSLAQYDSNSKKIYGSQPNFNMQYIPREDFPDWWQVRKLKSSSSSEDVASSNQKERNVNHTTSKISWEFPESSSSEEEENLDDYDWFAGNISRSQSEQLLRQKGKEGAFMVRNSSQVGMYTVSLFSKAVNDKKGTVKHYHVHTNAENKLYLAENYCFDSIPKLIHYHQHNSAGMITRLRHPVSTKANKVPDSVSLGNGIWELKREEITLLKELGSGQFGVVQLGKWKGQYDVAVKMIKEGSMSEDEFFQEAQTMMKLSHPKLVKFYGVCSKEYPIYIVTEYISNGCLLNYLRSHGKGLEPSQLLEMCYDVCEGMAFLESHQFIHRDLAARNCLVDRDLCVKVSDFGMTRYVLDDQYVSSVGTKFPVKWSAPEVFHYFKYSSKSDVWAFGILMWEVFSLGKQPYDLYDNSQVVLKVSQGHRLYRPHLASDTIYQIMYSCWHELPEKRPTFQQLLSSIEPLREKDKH
In words: Inhibition of recombinant human full length BMX using poly(Glu, Tyr) 4:1 as substrate incubated for 40 mins in presence of [gamma33P]ATP by scintillation counting method.

For data set [3], the target named is Receptor tyrosine-protein kinase erbB-4 (Homo sapiens, UniProt Q15303). As to the kind of experiment: Inhibition of recombinant human ERBB4 (706 to 991 residues) using poly(Glu, Tyr) 4:1 as substrate incubated for 40 mins in presence of [gamma33P]ATP by scintillation counting method.
The target in data set [4] is T2, Tyrosine-protein kinase Tec (Homo sapiens, UniProt P42680).
T2 sequence (P42680 whole entry): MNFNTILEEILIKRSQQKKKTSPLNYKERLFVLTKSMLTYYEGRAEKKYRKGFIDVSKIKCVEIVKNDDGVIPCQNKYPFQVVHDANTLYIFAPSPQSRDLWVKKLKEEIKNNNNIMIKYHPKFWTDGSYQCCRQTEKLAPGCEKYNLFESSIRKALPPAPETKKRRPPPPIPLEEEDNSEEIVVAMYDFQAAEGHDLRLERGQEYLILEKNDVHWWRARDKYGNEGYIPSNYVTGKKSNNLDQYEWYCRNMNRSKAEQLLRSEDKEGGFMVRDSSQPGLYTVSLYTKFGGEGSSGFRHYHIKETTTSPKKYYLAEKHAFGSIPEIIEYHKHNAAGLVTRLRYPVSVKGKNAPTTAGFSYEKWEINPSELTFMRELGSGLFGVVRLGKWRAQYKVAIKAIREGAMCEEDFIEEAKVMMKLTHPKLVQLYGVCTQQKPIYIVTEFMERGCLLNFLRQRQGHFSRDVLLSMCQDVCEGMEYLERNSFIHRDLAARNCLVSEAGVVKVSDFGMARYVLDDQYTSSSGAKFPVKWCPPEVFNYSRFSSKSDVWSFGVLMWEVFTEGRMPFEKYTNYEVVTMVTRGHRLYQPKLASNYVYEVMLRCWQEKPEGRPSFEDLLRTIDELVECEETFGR
In words: Inhibition of recombinant human TEC (174 to end residues) using EFPIYDFLPAKKK as substrate incubated for 40 mins in presence of [gamma33P]ATP by scintillation counting method.

Data set [5] in a line: Clearance in Sprague-Dawley rat at 5 mg/kg, po or 1 mg/kg, iv measured upto 24 hrs by LC-MS/MS analysis. The class given is ADME, organism-based. Conditions: in vivo. The method, boiled down: (§1)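 Rats (nonfasted; IV 1 mg/kg, PO 5 mg/kg) and dogs (fasted; IV 0.5 mg/kg, PO 2.5 mg/kg) dosed from 20% hydroxypropyl-β-cyclodextrin solution.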
Data set [6] can be described thus: Tmax in Sprague-Dawley rat at 5 mg/kg, po measured upto 24 hrs by LC-MS/MS analysis. The class given is ADME, organism-based. Conditions: in vivo. The method, boiled down: as §1
Data set [7] can be described thus: Volume of distribution at steady state in Beagle dog at 2.5 mg/kg, po or 0.5 mg/kg, iv measured upto 24 hrs by LC-MS/MS analysis. The class given is ADME, organism-based, Canis lupus familiaris. Conditions: in vivo, read-out: Vdss. The method, boiled down: as §1
Data set [8] is described as follows: In vivo protein occupancy at BTK in Wistar rat at 3 mg/kg, po measured after 48 hrs by ELISA relative to control. The class given is functional. The method, boiled down:
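Single oral dose of 3 mg/kg in rats. BTK occupancy compared with plasma concentration over time out to 48 h.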
In general terms: In an ELISA, binding on a coated surface is turned into a signal by an enzyme label.

Data set [9] addresses Tyrosine-protein kinase BTK (Homo sapiens, UniProt Q06187). As to the kind of experiment: Irreversible covalent inhibition of recombinant unphosphorylated human GST-tagged BTK kinase domain (389 to 659 residues) expressed in insect cells assessed as protein-compound adduct formation under denaturing conditions by HPLC analysis. The method, boiled down:
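BTK protein incubated with compound. Adduct mass measured under denaturing and nondenaturing conditions.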

Active and inactive are the calls of the source. The calls are words filed in the database; no cut-off is given here.

Receptor tyrosine-protein kinase erbB-4, sequence (Q15303 whole entry, the tested form may be a part): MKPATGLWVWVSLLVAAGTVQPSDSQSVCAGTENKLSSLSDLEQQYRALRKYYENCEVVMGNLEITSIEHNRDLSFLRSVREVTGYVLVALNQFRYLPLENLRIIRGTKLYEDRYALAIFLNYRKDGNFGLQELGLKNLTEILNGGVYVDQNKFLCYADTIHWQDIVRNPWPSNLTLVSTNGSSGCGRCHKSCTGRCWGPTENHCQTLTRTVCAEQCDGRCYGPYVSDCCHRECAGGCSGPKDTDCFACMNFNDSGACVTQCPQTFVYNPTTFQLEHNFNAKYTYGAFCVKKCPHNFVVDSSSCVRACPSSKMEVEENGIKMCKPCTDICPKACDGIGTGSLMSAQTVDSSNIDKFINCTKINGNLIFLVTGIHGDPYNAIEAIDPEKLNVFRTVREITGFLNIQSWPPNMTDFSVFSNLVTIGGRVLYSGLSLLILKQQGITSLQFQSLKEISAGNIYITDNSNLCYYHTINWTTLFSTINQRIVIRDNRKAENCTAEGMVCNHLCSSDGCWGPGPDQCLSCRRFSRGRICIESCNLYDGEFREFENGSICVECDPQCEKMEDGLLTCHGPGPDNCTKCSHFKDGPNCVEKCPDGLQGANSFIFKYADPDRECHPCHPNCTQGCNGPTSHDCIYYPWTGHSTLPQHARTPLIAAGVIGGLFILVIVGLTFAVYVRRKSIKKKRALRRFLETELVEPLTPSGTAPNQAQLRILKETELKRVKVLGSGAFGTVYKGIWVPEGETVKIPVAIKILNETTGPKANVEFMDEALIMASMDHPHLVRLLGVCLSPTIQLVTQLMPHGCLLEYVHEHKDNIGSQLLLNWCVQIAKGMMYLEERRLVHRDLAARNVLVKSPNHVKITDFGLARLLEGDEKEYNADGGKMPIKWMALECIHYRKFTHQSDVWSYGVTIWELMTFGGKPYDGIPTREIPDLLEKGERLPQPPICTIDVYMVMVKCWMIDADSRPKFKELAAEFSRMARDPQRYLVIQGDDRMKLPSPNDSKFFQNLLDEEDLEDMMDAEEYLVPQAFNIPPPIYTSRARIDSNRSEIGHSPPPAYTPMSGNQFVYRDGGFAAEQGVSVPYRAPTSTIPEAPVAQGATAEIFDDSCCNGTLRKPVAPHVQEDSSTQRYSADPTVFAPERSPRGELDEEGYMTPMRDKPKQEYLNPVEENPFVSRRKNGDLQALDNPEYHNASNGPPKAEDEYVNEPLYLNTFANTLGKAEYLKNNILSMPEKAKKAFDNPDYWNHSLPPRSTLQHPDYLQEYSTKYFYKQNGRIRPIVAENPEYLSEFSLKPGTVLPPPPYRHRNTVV
Tyrosine-protein kinase BTK (Homo sapiens, UniProt Q06187), sequence (Q06187 whole entry, the tested form may be a part): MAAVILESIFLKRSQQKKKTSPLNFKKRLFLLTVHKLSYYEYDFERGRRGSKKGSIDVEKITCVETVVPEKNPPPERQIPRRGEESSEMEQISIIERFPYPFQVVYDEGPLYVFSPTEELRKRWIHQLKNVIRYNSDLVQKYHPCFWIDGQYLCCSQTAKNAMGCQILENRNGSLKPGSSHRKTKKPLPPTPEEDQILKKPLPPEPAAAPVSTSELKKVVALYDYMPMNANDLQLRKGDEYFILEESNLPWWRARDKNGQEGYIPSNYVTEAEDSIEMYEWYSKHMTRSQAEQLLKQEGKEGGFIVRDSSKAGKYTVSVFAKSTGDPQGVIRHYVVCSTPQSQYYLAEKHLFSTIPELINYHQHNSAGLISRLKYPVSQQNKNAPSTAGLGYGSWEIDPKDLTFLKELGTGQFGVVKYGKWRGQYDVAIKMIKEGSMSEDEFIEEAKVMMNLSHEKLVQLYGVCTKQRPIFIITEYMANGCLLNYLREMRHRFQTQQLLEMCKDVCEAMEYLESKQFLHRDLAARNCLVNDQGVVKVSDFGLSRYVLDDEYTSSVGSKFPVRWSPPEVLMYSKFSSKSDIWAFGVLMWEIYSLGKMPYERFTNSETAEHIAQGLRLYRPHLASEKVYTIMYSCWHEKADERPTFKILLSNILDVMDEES
Tyrosine-protein kinase BTK (Mus musculus, UniProt P35991), sequence (P35991 whole entry): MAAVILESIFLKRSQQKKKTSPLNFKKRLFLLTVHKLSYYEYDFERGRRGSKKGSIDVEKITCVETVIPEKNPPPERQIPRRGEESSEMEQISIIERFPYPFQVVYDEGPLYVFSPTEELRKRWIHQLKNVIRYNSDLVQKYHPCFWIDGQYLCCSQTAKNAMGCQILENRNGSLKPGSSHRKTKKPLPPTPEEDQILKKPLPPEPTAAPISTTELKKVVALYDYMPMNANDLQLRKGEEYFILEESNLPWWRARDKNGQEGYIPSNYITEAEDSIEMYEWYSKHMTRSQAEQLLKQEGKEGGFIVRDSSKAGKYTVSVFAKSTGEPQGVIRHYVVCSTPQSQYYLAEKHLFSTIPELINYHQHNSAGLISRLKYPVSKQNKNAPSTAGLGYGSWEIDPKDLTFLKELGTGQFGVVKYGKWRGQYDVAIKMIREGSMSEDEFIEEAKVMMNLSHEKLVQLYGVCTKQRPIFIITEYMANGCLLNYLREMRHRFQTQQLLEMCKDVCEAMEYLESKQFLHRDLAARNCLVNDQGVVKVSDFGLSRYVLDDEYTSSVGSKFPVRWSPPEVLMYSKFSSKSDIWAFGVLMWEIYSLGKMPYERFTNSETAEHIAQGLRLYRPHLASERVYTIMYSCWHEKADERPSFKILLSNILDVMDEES

As for `C=CC(=O)N1CC[C@@H](NC(=O)c2sc3nccc4c3c2NC(=O)N4c2ccc(Oc3ccccc3)cc2C)C1`, the IC50 was determined as 11 nM in data set [1], 129 nM in data set [2], 377 nM in [3] and 409 nM in data set [4]. In data set [5], the clearance is 39.6 mL/min/kg. The Tmax in data set [6] was found to be 1 h. In addition, the Vd in [7] is 1.1 L/kg. In data set [8], this compound gave an Activity of 50%. In [9], the inhibition result is “Active”.
